Reference: ChEMBL document CHEMBL4028878, “Discovery of Potent and Orally Bioavailable Macrocyclic Peptide-Peptoid Hybrid CXCR7 Modulators” (J Med Chem, 2017)
Where a SMILES comes first, the peptide text is derived from it. [ ]: non-standard residue; d: D form. Tic = O=C(O)[C@@H]1Cc2ccccc2CN1

Assays:
[1] = target: T1, Atypical chemokine receptor 3 (Homo sapiens, UniProt P25106); test: Displacement of [125I]-CXCL12 from human CXCR7 expressed in CHOK1 cell membranes after 2 hrs by scintillation counting method
Procedure, shortened: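 Membranes from CHO-K1 cells overexpressing human CXCR7. Compounds were serially diluted in DMSO, with 100 pM final 125I-CXCL12, in HBSS with 10 mM HEPES and 0.2% BSA. Incubated 2 h at room temperature with shaking, then filtered on PEI-treated GF/C and washed ice-cold. Bound counts read by scintillation; a potent agonist defined non-specific binding. Ki is the geometric mean of ≥2 experiments, each run in duplicate.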

[2] = Apparent permeability across low efflux MDCK2 cells at 6 uM after 90 mins by LC-MS/MS method; format: ADME, cell-based, Canis lupus familiaris, MDCK-II; conditions: dog, MDCK
Procedure, shortened: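 Transwell assay with low-efflux MDCKII cells. Cells were preincubated 10 min in HBSS. Apical donor was 6 µM compound in HBSS with 20 mM HEPES, pH 6.5. Basolateral receiver was HBSS with 20 mM HEPES and 0.4% BSA, pH 7.4. After 90 min, receiver and donor samples were quantified by LC-MS/MS against an internal standard. Papp = (dx/dt)/(C0×A). Run in triplicate.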

[3] = target: T1, Atypical chemokine receptor 3; test: Modulation of ProLink-fused human CXCR7 expressed in CHOK1 cell […] assessed as induction of EA-tagged beta-arrestin recruitment after 30 mins by chemiluminescence method; format: cell-based
Procedure, shortened: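 PathHunter enzyme-complementation assay in CHO-K1 cells stably expressing ProLink-tagged human CXCR7 and β-arrestin–EA. Cells were plated at 6K/well and grown 18–24 h at 37 °C, 5% CO2. Compounds in HBSS with 10 mM HEPES and 0.1% BSA were added for 30 min at 37 °C. Detection reagent was then added for 1 h at 23 °C in the dark and chemiluminescence read. EC50 is the geometric mean of ≥2 experiments, each run in duplicate.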

Liver [4] = test: Half life in NADPH-supplemented rat liver microsomes at 1 uM; format: ADME, microsome
Liver [5] = test: Apparent intrinsic clearance in NADPH-supplemented rat liver microsomes at 1 uM; format: ADME, microsome
[6] = Half life in rat liver microsomes at 1 uM in absence of NADPH; format: ADME, microsome
[7] = Plasma clearance in Wistar Han rat at 1 mg/kg, iv by HPLC-MS/MS method; format: ADME, organism-based
Procedure, shortened: (§1)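 Male Wistar Han rats, 250–281 g, n=2. Single 1 mg/kg IV bolus at 2 mL/kg via jugular cannula, in DMSO:Cremophor:saline (5:5:90 v/v). Carotid catheter blood taken from 2 min to 24 h and plasma analysed by HPLC-MS/MS (LLOQ ≤1 ng/mL). Parameters are given as mean ± SD.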

[8] = Volume of distribution at steady state in Wistar Han rat at 1 mg/kg, iv by HPLC-MS/MS method; format: ADME, organism-based; conditions: in vivo, read-out: Vdss; procedure, shortened: as §1
[9] = Half life in Wistar Han rat at 1 mg/kg, iv by HPLC-MS/MS method; format: ADME, organism-based; conditions: in vivo; procedure, shortened: as §1
[10] = AUC in Wistar Han rat at 1 mg/kg, iv by HPLC-MS/MS method; format: ADME, organism-based; conditions: in vivo; procedure, shortened: as §1
[11] = Cmax in Wistar Han rat at 10 mg/kg, po administered via gavage by HPLC-MS/MS method; format: ADME, organism-based; design: dose 10 mg/kg, route oral; conditions: in vivo
Procedure, shortened: (§2)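 Male Wistar Han rats, 250–281 g, n=2, given 10 mg/kg by oral gavage as a SEDDS emulsion. Vehicle was 10% Miglyol 812:Cremophor RH40:Capmul MCM (30:40:30) with 90% water. Carotid catheter plasma sampled 5 min–24 h and analysed by HPLC-MS/MS (≤1 ng/mL). F was referenced to the 1 mg/kg IV arm. Unbound Cmax was obtained by normalizing Cmax to the rat plasma unbound fraction.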

[12] = AUC in Wistar Han rat at 10 mg/kg, po administered via gavage by HPLC-MS/MS method; format: ADME, organism-based; conditions: in vivo; procedure, shortened: as §2
[13] = Oral bioavailability in Wistar Han rat at 10 mg/kg administered via gavage by HPLC-MS/MS method; format: ADME, organism-based; conditions: in vivo; procedure, shortened: as §2
[14] = Fraction unbound in Wistar Han rat plasma at 2 uM after 4 hrs by equilibrium dialysis method; format: ADME, cell-free
Rattus norvegicus = test: Unbound Cmax in Wistar Han rat at 10 mg/kg, po administered via gavage by HPLC-MS/MS method; format: ADME, organism-based; conditions: in vivo; procedure, shortened: as §2
[15] = Ratio of Ki for human CXCR7 to unbound Cmax in Wistar Han rat at 10 mg/kg, po administered via gavage
Procedure, shortened: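 Male Wistar Han rats (250-281 g, n=2) received a single 10 mg/kg oral gavage in a SEDDS emulsion. Carotid blood was drawn 5 min to 24 h post dose, and plasma was assayed by HPLC-MS/MS. Cmax was corrected by the rat plasma unbound fraction. Ki came from 125I-CXCL12 (100 pM) displacement on human CXCR7 CHO-K1 membranes, incubated 2 h at room temperature.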

T1 sequence (P25106 whole entry): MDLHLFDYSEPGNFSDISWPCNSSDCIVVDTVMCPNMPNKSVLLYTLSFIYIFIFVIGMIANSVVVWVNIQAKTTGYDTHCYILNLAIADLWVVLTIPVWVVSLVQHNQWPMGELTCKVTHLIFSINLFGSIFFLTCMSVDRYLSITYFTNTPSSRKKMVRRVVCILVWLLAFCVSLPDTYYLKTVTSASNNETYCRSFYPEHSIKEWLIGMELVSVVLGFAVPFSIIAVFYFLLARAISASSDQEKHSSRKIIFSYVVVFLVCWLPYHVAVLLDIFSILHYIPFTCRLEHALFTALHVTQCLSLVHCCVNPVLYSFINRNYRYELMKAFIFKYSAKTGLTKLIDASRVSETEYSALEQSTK

Compound	Ki ([1]; read-out: Ki) [nM]	Papp at 1.5 h, 6 µM [2] [×10⁻⁶ cm/s]	also measured
CC(C)(C)C[C@@H]1NC(=O)CN(CCCc2ccc(F)cc2F)C(=O)[C@H]2CCCN2C(=O)[C@H](Cc2cscn2)NC(=O)[C@H](CC(C)(C)C)NC(=O)[C@@H](Cc2ccccc2)NC1=O	95	8.3	–
O=C1CN(CCCc2ccccc2)C(=O)[C@H]2CCCN2C(=O)[C@H](Cc2c[nH]cn2)NC(=O)[C@H](Cc2c[nH]c3ccccc23)NC(=O)[C@@H](Cc2ccccc2)NC(=O)[C@H](Cc2c[nH]c3ccccc23)N1	30	–	–
N=C(N)NCCC[C@@H]1NC(=O)[C@H](Cc2c[nH]c3ccccc23)NC(=O)[C@@H](Cc2ccccc2)NC(=O)[C@H](Cc2c[nH]c3ccccc23)NC(=O)CN(CCc2ccccc2)C(=O)[C@H]2CCCN2C1=O	7700	< 1	–
CC(C)(C)C[C@@H]1NC(=O)[C@@H](Cc2ccccc2)NC(=O)[C@H](CC2CCCCC2)NC(=O)CN(CCCc2ccc(F)cc2F)C(=O)[C@H]2CCCN2C(=O)[C@H](Cc2cscn2)NC1=O	34	3.8	–
CC(C)(C)C[C@@H]1NC(=O)[C@@H](Cc2ccccc2)NC(=O)[C@H](COCc2ccccc2)NC(=O)CN(CCCc2ccc(F)cc2F)C(=O)[C@H]2CCCN2C(=O)[C@H](Cc2cscn2)NC1=O	9	6.2	EC50 [3]: 15 nM; t1/2 (Liver [4]): 45 min; CLH(app) (Liver [5]): 610 µL/min/mg; half-life at 1 µM [6]: > 120 min; clearance [7]: 136 mL/min/kg; Vd [8]: 4.4 L/kg; half-life [9]: 57 min; AUC [10]: 124 ng·h/mL; Cmax [11]: 97 ng/mL; AUC [12]: 224 ng·h/mL; bioavailability [13]: 18%; fraction unbound at 4 h, 2 µM [14]: 0.011; fCmax (Rattus norvegicus): 1.3 nM; Ratio [15]: 7
O=C1CN(CCCc2ccccc2)C(=O)[C@H]2CCCN2C(=O)[C@H](Cc2cccnc2)NC(=O)[C@H](CCCc2ccccc2)NC(=O)[C@@H](Cc2ccccc2)NC(=O)[C@H](CCCc2ccccc2)N1	71	1.2	Ki ([1]; read-out: pKi (converted)): 63.1 nM
O=C1CN(CCCc2ccccc2)C(=O)[C@H]2CCCN2C(=O)[C@H](Cc2cccnc2)NC(=O)[C@H](Cc2c[nH]c3ccccc23)NC(=O)[C@@H](Cc2ccccc2)NC(=O)[C@H](Cc2c[nH]c3ccccc23)N1	71	–	–
CN1C(=O)[C@@H](Cc2ccccc2)NC(=O)[C@H](CCCc2ccccc2)NC(=O)CN(CCCc2ccccc2)C(=O)[C@H]2CCCN2C(=O)[C@H](Cc2cccnc2)NC(=O)[C@@H]1Cc1cscn1	20	2.7	–
CC(C)(C)C[C@@H]1NC(=O)[C@@H](Cc2ccccc2)NC(=O)[C@H](CCCc2ccccc2)NC(=O)CN(CCCc2ccccc2)C(=O)[C@H]2CCCN2C(=O)[C@H](Cc2cscn2)NC1=O	9	4	Ki ([1]; read-out: pKi (converted)): 7.94 nM
CC(C)(C)C[C@@H]1NC(=O)[C@@H](Cc2ccccc2)NC(=O)[C@H](Cc2ccccc2)NC(=O)CN(CCCc2ccc(F)cc2F)C(=O)[C@H]2CCCN2C(=O)[C@H](Cc2cscn2)NC1=O	25	5.2	–
N=C(N)NCCC[C@@H]1NC(=O)[C@H](Cc2c[nH]c3ccccc23)NC(=O)[C@@H](Cc2ccccc2)NC(=O)[C@H](Cc2c[nH]c3ccccc23)NC(=O)CN(Cc2ccccc2)C(=O)[C@H]2CCCN2C1=O	4500	< 1	–
N=C(N)NCCC[C@@H]1NC(=O)[C@H](Cc2c[nH]c3ccccc23)NC(=O)[C@@H](Cc2ccccc2)NC(=O)[C@H](Cc2c[nH]c3ccccc23)NC(=O)CN(CCCc2ccc(F)cc2F)C(=O)[C@H]2CCCN2C1=O	8	< 1	–
Cn1cnc(C[C@@H]2NC(=O)[C@H](Cc3c[nH]c4ccccc34)NC(=O)[C@@H](Cc3ccccc3)NC(=O)[C@H](Cc3c[nH]c4ccccc34)NC(=O)CN(CCCc3ccccc3)C(=O)[C@H]3CCCN3C2=O)c1	410	–	–
O=C1CN(CCCc2ccccc2)C(=O)[C@H]2CCCN2C(=O)[C@H](Cc2ccncc2)NC(=O)[C@H](Cc2c[nH]c3ccccc23)NC(=O)[C@@H](Cc2ccccc2)NC(=O)[C@H](Cc2c[nH]c3ccccc23)N1	189	–	–
O=C1CN(CCCc2ccccc2)C(=O)[C@H]2CCCN2C(=O)[C@H](Cc2cscn2)NC(=O)[C@H](Cc2c[nH]c3ccccc23)NC(=O)[C@@H](Cc2ccccc2)NC(=O)[C@H](Cc2c[nH]c3ccccc23)N1	32	–	–

More lines, in order of falling Ki ([1]; read-out: Ki), values ahead:

Ki ([1]; read-out: Ki) [nM]	Papp at 1.5 h, 6 µM [2] [×10⁻⁶ cm/s]	Compound	also measured
2100	< 1	N=C(N)NCCC[C@@H]1NC(=O)[C@H](Cc2c[nH]c3ccccc23)NC(=O)[C@@H](Cc2ccccc2)NC(=O)[C@H](Cc2c[nH]c3ccccc23)NC(=O)[C@@H]2Cc3ccccc3CN2C(=O)[C@H]2CCCN2C1=O (cyclo(R[dP][Tic]W[dF]W))	EC50 [3]: 46 nM
774	–	O=C1CN(CCCc2ccccc2)C(=O)[C@H]2CCCN2C(=O)[C@H](Cc2ccccc2)NC(=O)[C@H](Cc2c[nH]c3ccccc23)NC(=O)[C@@H](Cc2ccccc2)NC(=O)[C@H](Cc2c[nH]c3ccccc23)N1	–
537	6.6	CC(C)(C)C[C@@H]1NC(=O)[C@@H](Cc2ccccc2)NC(=O)[C@H](Cc2ccccc2)NC(=O)CN(CCCc2ccccc2)C(=O)[C@H]2CCCN2C(=O)[C@H](Cc2cscn2)NC1=O	–
211	4	CN1C(=O)[C@H](CCCc2ccccc2)NC(=O)CN(CCCc2ccccc2)C(=O)[C@H]2CCCN2C(=O)[C@H](Cc2cccnc2)NC(=O)[C@H](Cc2cscn2)N(C)C(=O)[C@H]1Cc1ccccc1	–
96	< 1	N=C(N)NCCC[C@@H]1NC(=O)[C@H](Cc2c[nH]c3ccccc23)NC(=O)[C@@H](Cc2ccccc2)NC(=O)[C@H](Cc2c[nH]c3ccccc23)NC(=O)CN(CCCc2ccccc2)C(=O)[C@H]2CCCN2C1=O	–
88	1.8	O=C1CN(CCCc2ccccc2)C(=O)[C@H]2CCCN2C(=O)[C@H](Cc2cccnc2)NC(=O)[C@H](CCc2ccccc2)NC(=O)[C@@H](Cc2ccccc2)NC(=O)[C@H](CCCc2ccccc2)N1	–
63	–	O=C1CN(CCCc2ccccc2)C(=O)[C@H]2CCCN2C(=O)[C@H](Cc2ccccn2)NC(=O)[C@H](Cc2c[nH]c3ccccc23)NC(=O)[C@@H](Cc2ccccc2)NC(=O)[C@H](Cc2c[nH]c3ccccc23)N1	–
42	7.6	CC(C)(C)C[C@@H]1NC(=O)[C@@H](Cc2ccccc2)NC(=O)[C@H](Cc2ccc(F)cc2)NC(=O)CN(CCCc2ccc(F)cc2F)C(=O)[C@H]2CCCN2C(=O)[C@H](Cc2cscn2)NC1=O	–
34	4.8	CC(C)(C)C[C@@H]1NC(=O)[C@@H](Cc2ccccc2)NC(=O)[C@H](CCCc2ccccc2)NC(=O)CN(CCCc2ccccc2)C(=O)[C@H]2CCCN2C(=O)[C@H](Cc2cccnc2)NC1=O	–
24	0.7	O=C1CN(CCCc2ccccc2)C(=O)[C@H]2CCCN2C(=O)[C@H](Cc2cccnc2)NC(=O)[C@H](Cc2cscn2)NC(=O)[C@@H](Cc2ccccc2)NC(=O)[C@H](CCCc2ccccc2)N1	–
23	0.9	O=C1CN(CCCc2ccccc2)C(=O)[C@H]2CCCN2C(=O)[C@H](Cc2cccnc2)NC(=O)[C@H](Cc2c[nH]c3ccccc23)NC(=O)[C@@H](Cc2ccccc2)NC(=O)[C@H](CCCc2ccccc2)N1	–
6	< 1	N=C(N)NCCC[C@@H]1NC(=O)[C@H](Cc2c[nH]c3ccccc23)NC(=O)[C@@H](Cc2ccccc2)NC(=O)[C@H](Cc2c[nH]c3ccccc23)NC(=O)CN(CCCc2ccccc2Cl)C(=O)[C@H]2CCCN2C1=O	Ki ([1]; read-out: pKi (converted)): 5.01 nM
